test system: CCRF-CEM; assay: Growth inhibition of human CCRF-CEM cells assessed as cell growth at 10 uM incubated for 48 hrs by sulforhodamine B assay relative to control; type: functional; settings: read-out: Activity
How it was run: (§1)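 NCI Developmental Therapeutics Program NCI60 panel. Compounds that were active in the 10 µM one-dose screen went on to dose–response testing. Growth at each concentration is expressed relative to untreated control (100%). GI50 (concentration giving 50% of maximal inhibition of proliferation) and TGI (concentration giving total growth inhibition) were derived from the curves.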

SMILES | growth at 10 µM [%]
Cc1cc(C)c(NC(=O)c2sc3nc4c(cc3c2N)CN(Cc2ccccc2)CC4)c(C)c1 | 12

test system: MOLT-4; assay: Growth inhibition of human MOLT-4 cells assessed as cell growth at 10 uM incubated for 48 hrs by sulforhodamine B assay relative to control; type: functional; settings: read-out: Activity
How it was run: (§2)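 Submitted to the NCI Developmental Therapeutics Program for the NCI60 human tumour cell line panel. First screen at a single 10 µM concentration. Read-out is growth relative to untreated control cells set at 100%.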

SMILES | growth at 10 µM [%]
Cc1cc(C)c(NC(=O)c2sc3nc4c(cc3c2N)CN(Cc2ccccc2)CC4)c(C)c1 | 21

test system: A549; assay: Growth inhibition of human A549/ATCC cells assessed as cell growth at 10 uM incubated for 48 hrs by sulforhodamine B assay relative to control; type: functional; settings: read-out: Activity; how it was run: as §1

SMILES | growth at 10 µM [%]
Cc1cc(C)c(NC(=O)c2sc3nc4c(cc3c2N)CN(Cc2ccccc2)CC4)c(C)c1 | 25

test system: HOP-62; assay: Growth inhibition of human HOP-62 cells assessed as cell growth at 10 uM incubated for 48 hrs by sulforhodamine B assay relative to control; type: functional; settings: read-out: Activity; how it was run: as §2

SMILES | growth at 10 µM [%]
Cc1cc(C)c(NC(=O)c2sc3nc4c(cc3c2N)CN(Cc2ccccc2)CC4)c(C)c1 | 46

test system: HOP-92; assay: Growth inhibition of human HOP-92 cells assessed as cell growth at 10 uM incubated for 48 hrs by sulforhodamine B assay relative to control; type: functional; settings: read-out: Activity; how it was run: as §2

SMILES | growth at 10 µM [%]
Cc1cc(C)c(NC(=O)c2sc3nc4c(cc3c2N)CN(Cc2ccccc2)CC4)c(C)c1 | 12

test system: NCI-H226; assay: Growth inhibition of human NCI-H226 cells assessed as cell growth at 10 uM incubated for 48 hrs by sulforhodamine B assay relative to control; type: functional; settings: read-out: Activity; how it was run: as §2

SMILES | growth at 10 µM [%]
Cc1cc(C)c(NC(=O)c2sc3nc4c(cc3c2N)CN(Cc2ccccc2)CC4)c(C)c1 | 36

test system: NCI-H322M; assay: Growth inhibition of human NCI-H322M cells assessed as cell growth at 10 uM incubated for 48 hrs by sulforhodamine B assay relative to control; type: functional; settings: read-out: Activity; how it was run: as §2

SMILES | growth at 10 µM [%]
Cc1cc(C)c(NC(=O)c2sc3nc4c(cc3c2N)CN(Cc2ccccc2)CC4)c(C)c1 | 47

test system: NCI-H460; assay: Growth inhibition of human NCI-H460 cells assessed as cell growth at 10 uM incubated for 48 hrs by sulforhodamine B assay relative to control; type: functional; settings: read-out: Activity; how it was run: as §2

SMILES | growth at 10 µM [%]
Cc1cc(C)c(NC(=O)c2sc3nc4c(cc3c2N)CN(Cc2ccccc2)CC4)c(C)c1 | 7

test system: HCT-116; assay: Growth inhibition of human HCT-116 cells assessed as cell growth at 10 uM incubated for 48 hrs by sulforhodamine B assay relative to control; type: functional; settings: read-out: Activity; how it was run: as §2

SMILES | growth at 10 µM [%]
Cc1cc(C)c(NC(=O)c2sc3nc4c(cc3c2N)CN(Cc2ccccc2)CC4)c(C)c1 | 16

test system: HCT-15; assay: Growth inhibition of human HCT-15 cells assessed as cell growth at 10 uM incubated for 48 hrs by sulforhodamine B assay relative to control; type: functional; settings: read-out: Activity; how it was run: as §2

SMILES | growth at 10 µM [%]
Cc1cc(C)c(NC(=O)c2sc3nc4c(cc3c2N)CN(Cc2ccccc2)CC4)c(C)c1 | 12

test system: KM12; assay: Growth inhibition of human KM12 cells assessed as cell growth at 10 uM incubated for 48 hrs by sulforhodamine B assay relative to control; type: functional; settings: read-out: Activity; how it was run: as §2

SMILES | growth at 10 µM [%]
Cc1cc(C)c(NC(=O)c2sc3nc4c(cc3c2N)CN(Cc2ccccc2)CC4)c(C)c1 | 15

test system: SF-295; assay: Growth inhibition of human SF-295 cells assessed as cell growth at 10 uM incubated for 48 hrs by sulforhodamine B assay relative to control; type: functional; settings: read-out: Activity
How it was run: (§3)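 Run by the NCI Developmental Therapeutics Program as part of its 60-line human tumour panel. Each compound tested at a single 10 µM dose. Growth expressed as % relative to untreated control cells (100%).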

SMILES | growth at 10 µM [%]
Cc1cc(C)c(NC(=O)c2sc3nc4c(cc3c2N)CN(Cc2ccccc2)CC4)c(C)c1 | 8

test system: SF-539; assay: Growth inhibition of human SF-539 cells assessed as cell growth at 10 uM incubated for 48 hrs by sulforhodamine B assay relative to control; type: functional; settings: read-out: Activity; how it was run: as §3

SMILES | growth at 10 µM [%]
Cc1cc(C)c(NC(=O)c2sc3nc4c(cc3c2N)CN(Cc2ccccc2)CC4)c(C)c1 | -11

test system: U-251; assay: Growth inhibition of human U-251 cells assessed as cell growth at 10 uM incubated for 48 hrs by sulforhodamine B assay relative to control; type: functional; settings: read-out: Activity; how it was run: as §3

SMILES | growth at 10 µM [%]
Cc1cc(C)c(NC(=O)c2sc3nc4c(cc3c2N)CN(Cc2ccccc2)CC4)c(C)c1 | 26

test system: Malme-3M; assay: Growth inhibition of human Malme-3M cells assessed as cell growth at 10 uM incubated for 48 hrs by sulforhodamine B assay relative to control; type: functional; settings: read-out: Activity; how it was run: as §2

SMILES | growth at 10 µM [%]
Cc1cc(C)c(NC(=O)c2sc3nc4c(cc3c2N)CN(Cc2ccccc2)CC4)c(C)c1 | 28

test system: M14; assay: Growth inhibition of human M14 cells assessed as cell growth at 10 uM incubated for 48 hrs by sulforhodamine B assay relative to control; type: functional; settings: read-out: Activity; how it was run: as §2

SMILES | growth at 10 µM [%]
Cc1cc(C)c(NC(=O)c2sc3nc4c(cc3c2N)CN(Cc2ccccc2)CC4)c(C)c1 | 17

test system: MDA-MB-435; assay: Growth inhibition of human MDA-MB-435 cells assessed as cell growth at 10 uM incubated for 48 hrs by sulforhodamine B assay relative to control; type: functional; settings: read-out: Activity; how it was run: as §2

SMILES | growth at 10 µM [%]
Cc1cc(C)c(NC(=O)c2sc3nc4c(cc3c2N)CN(Cc2ccccc2)CC4)c(C)c1 | -11

test system: SK-MEL-28; assay: Growth inhibition of human SK-MEL-28 cells assessed as cell growth at 10 uM incubated for 48 hrs by sulforhodamine B assay relative to control; type: functional; settings: read-out: Activity; how it was run: as §3

SMILES | growth at 10 µM [%]
Cc1cc(C)c(NC(=O)c2sc3nc4c(cc3c2N)CN(Cc2ccccc2)CC4)c(C)c1 | 46

test system: SK-MEL-5; assay: Growth inhibition of human SK-MEL-5 cells assessed as cell growth at 10 uM incubated for 48 hrs by sulforhodamine B assay relative to control; type: functional; settings: read-out: Activity; how it was run: as §3

SMILES | growth at 10 µM [%]
Cc1cc(C)c(NC(=O)c2sc3nc4c(cc3c2N)CN(Cc2ccccc2)CC4)c(C)c1 | 3

test system: UACC-257; assay: Growth inhibition of human UACC-257 cells assessed as cell growth at 10 uM incubated for 48 hrs by sulforhodamine B assay relative to control; type: functional; settings: read-out: Activity; how it was run: as §3

SMILES | growth at 10 µM [%]
Cc1cc(C)c(NC(=O)c2sc3nc4c(cc3c2N)CN(Cc2ccccc2)CC4)c(C)c1 | 44

test system: UACC-62; assay: Growth inhibition of human UACC-62 cells assessed as cell growth at 10 uM incubated for 48 hrs by sulforhodamine B assay relative to control; type: functional; settings: read-out: Activity; how it was run: as §3

SMILES | growth at 10 µM [%]
Cc1cc(C)c(NC(=O)c2sc3nc4c(cc3c2N)CN(Cc2ccccc2)CC4)c(C)c1 | 37

test system: IGROV-1; assay: Growth inhibition of human IGROV-1 cells assessed as cell growth at 10 uM incubated for 48 hrs by sulforhodamine B assay relative to control; type: functional; settings: read-out: Activity; how it was run: as §2

SMILES | growth at 10 µM [%]
Cc1cc(C)c(NC(=O)c2sc3nc4c(cc3c2N)CN(Cc2ccccc2)CC4)c(C)c1 | 42

test system: OVCAR-3; assay: Growth inhibition of human OVCAR-3 cells assessed as cell growth at 10 uM incubated for 48 hrs by sulforhodamine B assay relative to control; type: functional; settings: read-out: Activity; how it was run: as §3

SMILES | growth at 10 µM [%]
Cc1cc(C)c(NC(=O)c2sc3nc4c(cc3c2N)CN(Cc2ccccc2)CC4)c(C)c1 | 5

test system: OVCAR-5; assay: Growth inhibition of human OVCAR-5 cells assessed as cell growth at 10 uM incubated for 48 hrs by sulforhodamine B assay relative to control; type: functional; settings: read-out: Activity; how it was run: as §3

SMILES | growth at 10 µM [%]
Cc1cc(C)c(NC(=O)c2sc3nc4c(cc3c2N)CN(Cc2ccccc2)CC4)c(C)c1 | 54

test system: NCI/ADR-RES; assay: Growth inhibition of human NCI/ADR-RES cells assessed as cell growth at 10 uM incubated for 48 hrs by sulforhodamine B assay relative to control; type: functional; settings: read-out: Activity; how it was run: as §2

SMILES | growth at 10 µM [%]
Cc1cc(C)c(NC(=O)c2sc3nc4c(cc3c2N)CN(Cc2ccccc2)CC4)c(C)c1 | -18

test system: A498; assay: Growth inhibition of human A498 cells assessed as cell growth at 10 uM incubated for 48 hrs by sulforhodamine B assay relative to control; type: functional; settings: read-out: Activity; how it was run: as §1

SMILES | growth at 10 µM [%]
Cc1cc(C)c(NC(=O)c2sc3nc4c(cc3c2N)CN(Cc2ccccc2)CC4)c(C)c1 | -7

test system: RXF 393; assay: Growth inhibition of human RXF 393 cells assessed as cell growth at 10 uM incubated for 48 hrs by sulforhodamine B assay relative to control; type: functional; settings: read-out: Activity; how it was run: as §3

SMILES | growth at 10 µM [%]
Cc1cc(C)c(NC(=O)c2sc3nc4c(cc3c2N)CN(Cc2ccccc2)CC4)c(C)c1 | 5

test system: SN12C; assay: Growth inhibition of human SN12C cells assessed as cell growth at 10 uM incubated for 48 hrs by sulforhodamine B assay relative to control; type: functional; settings: read-out: Activity; how it was run: as §3

SMILES | growth at 10 µM [%]
Cc1cc(C)c(NC(=O)c2sc3nc4c(cc3c2N)CN(Cc2ccccc2)CC4)c(C)c1 | 36

test system: UO-31; assay: Growth inhibition of human UO-31 cells assessed as cell growth at 10 uM incubated for 48 hrs by sulforhodamine B assay relative to control; type: functional; settings: read-out: Activity; how it was run: as §3

SMILES | growth at 10 µM [%]
Cc1cc(C)c(NC(=O)c2sc3nc4c(cc3c2N)CN(Cc2ccccc2)CC4)c(C)c1 | 37

test system: PC-3; assay: Growth inhibition of human PC-3 cells assessed as cell growth at 10 uM incubated for 48 hrs by sulforhodamine B assay relative to control; type: functional; settings: read-out: Activity; how it was run: as §3

SMILES | growth at 10 µM [%]
Cc1cc(C)c(NC(=O)c2sc3nc4c(cc3c2N)CN(Cc2ccccc2)CC4)c(C)c1 | 25

test system: Hs-578T; assay: Growth inhibition of human Hs-578T cells assessed as cell growth at 10 uM incubated for 48 hrs by sulforhodamine B assay relative to control; type: functional; settings: read-out: Activity; how it was run: as §2

SMILES | growth at 10 µM [%]
Cc1cc(C)c(NC(=O)c2sc3nc4c(cc3c2N)CN(Cc2ccccc2)CC4)c(C)c1 | 15

test system: MDA-MB-468; assay: Growth inhibition of human MDA-MB-468 cells assessed as cell growth at 10 uM incubated for 48 hrs by sulforhodamine B assay relative to control; type: functional; settings: read-out: Activity; how it was run: as §2

SMILES | growth at 10 µM [%]
Cc1cc(C)c(NC(=O)c2sc3nc4c(cc3c2N)CN(Cc2ccccc2)CC4)c(C)c1 | 10

— ChEMBL document CHEMBL4715736, “Identification of anticancer agents based on the thieno[2,3-b]pyridine and 1H-pyrazole molecular scaffolds” (2016)
